Source: PubChem BioAssay (several laboratories)
A selection: hits, their analogues and other compounds. The true share with any hit is near 2.6%.
hiPSC survival = enhancers of human iPSC single-cell survival; AID 602274; hit rate 0.044% among 360,000; hiPSC single-cell survival, ATPlite luminescence; 100% = ROCK inhibitor wells, 0% = DMSO; survival enhancement, % at 20 µM; in the data active = survival enhancement above about 18%;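 note: cells exposed to compounds for 16 hours before the ATP read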
MC4R antag cAMP = human MC4R antagonism in cAMP assay. hit rate 0.48% among 360,000. inhibition, % at 6.5 µM. AID 540295. MC4R-expressing cells, MTII-stimulated cAMP, LANCE TR-FRET;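 active = inhibition above its plate's cutoff, the mean of tested wells on that plate plus 3 SD, cut at about 29% in these data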;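 note: 0% = Melanotan II alone and 100% = Melanotan II plus saturating MCL0020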
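Material: U2OS-MC4R stable cell line | Reagent: Melanotan II challenge after compound preincubation | Doses: One concentration, 6.5 µM nominal | Incubation: 30-min compound preincubation, 1-h Melanotan II challenge, 1-h detection, room temperature | Signal: TR-FRET cAMP assay | Replicates: One well per compound, no replicates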
Granule exo inh = lytic granule exocytosis inhibition; TALL-104 LAMP-1 surface exposure, flow cytometry; cells stimulated with thapsigargin and PMA; inhibition, % at 10 µM; hit rate 0.66% among 360,000; AID 651702;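 active = inhibition above about 55%, limit read from the data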
TbMetRS inhib = blocks T. brucei methionyl-tRNA synthetase activity. AID 624268. hit rate 0.4% among 360,000. purified T. brucei MetRS, ATP depletion, Kinase-Glo luminescence. inhibition, % at 11.9 µM;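 active = inhibition above a per-plate cutoff of the control wells' mean inhibition plus 3 SD, cut at about 5.5% in these data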;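 note: 0% = DMSO wells median and 100% = median of wells with control inhibitor compound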
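Material – parasite MetRS enzyme · Medium – HEPES-MgCl2-KCl buffer plus DTT, spermine, BSA, pyrophosphatase · Reagent – ATP, methionine and E. coli bulk tRNA substrates · Times – 15 min enzyme-compound preincubation, 2 h reaction, 10 min detection, 25 °C · Measured by – luminescence of leftover ATP · Evaluation – percent inhibition relative to median high and low control wells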
ABCB6 inh 2 = human ABCB6 transporter inhibition. Q9NP58. K562-ABCB6 porphyrin accumulation, flow cytometry, 1 h; stronger effect = lower value. fluorescence ratio to DMSO, % at 10 µM. hit rate 0.19% among 360,000;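 active = fluorescence ratio to DMSO below 75%, the collection mean minus 3 SD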;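 note: signal is porphyrin accumulated inside mitochondria; 100% equals median channel fluorescence of DMSO control wells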
Target sequence (Q9NP58 whole entry, looked up): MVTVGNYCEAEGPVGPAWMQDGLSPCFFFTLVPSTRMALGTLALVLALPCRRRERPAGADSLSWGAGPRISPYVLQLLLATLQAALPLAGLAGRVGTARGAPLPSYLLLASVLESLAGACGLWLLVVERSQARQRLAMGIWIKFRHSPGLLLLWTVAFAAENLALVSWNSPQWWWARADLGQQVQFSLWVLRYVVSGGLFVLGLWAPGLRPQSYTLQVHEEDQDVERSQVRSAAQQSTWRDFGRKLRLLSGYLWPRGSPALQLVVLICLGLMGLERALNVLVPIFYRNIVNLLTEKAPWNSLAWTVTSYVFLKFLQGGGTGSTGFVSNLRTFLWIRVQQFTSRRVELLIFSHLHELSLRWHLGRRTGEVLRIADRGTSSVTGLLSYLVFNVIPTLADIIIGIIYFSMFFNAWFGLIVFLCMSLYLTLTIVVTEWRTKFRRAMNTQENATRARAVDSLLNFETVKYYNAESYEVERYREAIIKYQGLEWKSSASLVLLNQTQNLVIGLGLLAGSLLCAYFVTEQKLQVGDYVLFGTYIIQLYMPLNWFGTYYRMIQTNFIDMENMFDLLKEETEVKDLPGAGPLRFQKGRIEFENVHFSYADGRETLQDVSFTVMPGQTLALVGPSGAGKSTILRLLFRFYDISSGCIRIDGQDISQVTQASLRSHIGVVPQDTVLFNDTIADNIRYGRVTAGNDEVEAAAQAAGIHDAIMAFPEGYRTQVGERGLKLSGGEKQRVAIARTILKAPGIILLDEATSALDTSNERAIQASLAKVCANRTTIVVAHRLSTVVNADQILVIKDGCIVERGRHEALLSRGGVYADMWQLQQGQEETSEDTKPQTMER
MC4R barr agon = human MC4R agonism via beta-arrestin. hit rate 0.98% among 360,000. activation, % at 8.9 µM. U2OS MC4R beta-arrestin complementation, luminescence; percent of melanotan II response, DMSO zero;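 active = activation above a per-plate cutoff, the mean activation of sample wells on that plate plus 3 SD, cut at about 8% in these data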
Exocytosis CP01 = lytic granule exocytosis inhibition; shares compounds with Granule exo inh; TALL-104 cells, LAMP-1 externalization, flow cytometry; stimulated with PMA plus thapsigargin; inhibition, % at 10 µM; hit rate 11% among 1,500; AID 651954; in the data active = inhibition above about 60%;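 note: 0% = stimulated vehicle wells and 100% = unstimulated wells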
* hit, by the source's call.

What do the screens show for `CCN(CC)CCSc1nnc2c3cc(C)ccc3n(Cc3ccccc3)c2n1`?
hiPSC survival: 0; MC4R antag cAMP: 5; Granule exo inh: 64*; TbMetRS inhib: 0; ABCB6 inh 2: 95; MC4R barr agon: 3; Exocytosis CP01: -10

Results for CC(=O)Nc1cc([N+](=O)[O-])ccc1N1CCOCC1 ?
hiPSC survival: 2; MC4R antag cAMP: 21; Granule exo inh: 0; TbMetRS inhib: 0; ABCB6 inh 2: 98; MC4R barr agon: -2

What do the screens show for `CCc1ccccc1N(C)S(=O)(=O)c1ccc(-c2cc(C)no2)s1`?
hiPSC survival: 4; MC4R antag cAMP: -11; Granule exo inh: 68*; TbMetRS inhib: 0; ABCB6 inh 2: 100; MC4R barr agon: -1; Exocytosis CP01: -10

How did O=C1S/C(=C\c2ccc(N3CCOCC3)o2)C(=O)N1c1ccccc1 do in these assays?
hiPSC survival: -2; MC4R antag cAMP: 6; Granule exo inh: 68*; TbMetRS inhib: 1; ABCB6 inh 2: 109; MC4R barr agon: -1; Exocytosis CP01: 18

How did COC(=O)[C@]12CCCCC=C1N(Cc1cccc3ccccc13)C(=O)[C@H](CC(=O)NCc1ccc(OC)c(OC)c1)C2 do in these assays?
hiPSC survival: 0; Granule exo inh: 70*; TbMetRS inhib: -1; ABCB6 inh 2: 92; Exocytosis CP01: 97*

How did Cc1cc(C)nc(Nc2nc(-c3ccccc3)cs2)n1 do in these assays?
hiPSC survival: 0; MC4R antag cAMP: -3; Granule exo inh: 76*; TbMetRS inhib: 0; ABCB6 inh 2: 95; MC4R barr agon: 0; Exocytosis CP01: -6

How did Cn1c(=O)c2c(nc(Sc3ncccn3)n2Cc2ccccc2Cl)n(C)c1=O do in these assays?
hiPSC survival: 1; MC4R antag cAMP: -5; Granule exo inh: -1; TbMetRS inhib: 0; ABCB6 inh 2: 99; MC4R barr agon: -2

What do the screens show for `COc1cccc(C2Nc3ccccc3C(=O)N2c2ccc(F)cc2)c1O` (centres undefined)?
hiPSC survival: 0; MC4R antag cAMP: 4; Granule exo inh: 66*; TbMetRS inhib: -1; ABCB6 inh 2: 97; MC4R barr agon: -2; Exocytosis CP01: -10

What do the screens show for `NNC(=O)c1ccc(CSc2cccc3cccnc23)cc1`?
hiPSC survival: 2; MC4R antag cAMP: 7; Granule exo inh: -1; TbMetRS inhib: -1; ABCB6 inh 2: 92; MC4R barr agon: -1

What do the screens show for `CCOc1ccccc1CNC(=O)CCn1ccc2cc(S(=O)(=O)N3CCCCC3)ccc21`?
hiPSC survival: 0; MC4R antag cAMP: 10; Granule exo inh: 62*; TbMetRS inhib: 0; ABCB6 inh 2: 98; MC4R barr agon: -2; Exocytosis CP01: -3

Results for COc1c(O)cc2c(c1O)[C@@H]1OC(CO)C(O)C(O)[C@H]1OC2=O (some centres undefined) ?
hiPSC survival: -1; MC4R antag cAMP: 1; Granule exo inh: -1; TbMetRS inhib: -1; ABCB6 inh 2: 92; MC4R barr agon: -1

How did C=C(C)c1cccc(C(C)(C)NC(=O)NCc2ccc(OC)c(OC)c2)c1 do in these assays?
hiPSC survival: -2; MC4R antag cAMP: 9; Granule exo inh: 1; TbMetRS inhib: -1; ABCB6 inh 2: 105; MC4R barr agon: -1

What do the screens show for `CCCC1CCC(=C(C#N)C(N)=O)CC1` (centres undefined)?
hiPSC survival: 0; MC4R antag cAMP: 10; Granule exo inh: -2; TbMetRS inhib: 0; ABCB6 inh 2: 98; MC4R barr agon: -1

How did Cc1ccc(C)c(SCC(=O)Nc2cccc(S(=O)(=O)NC3=NCCCCC3)c2)c1 do in these assays?
hiPSC survival: -3; MC4R antag cAMP: -1; Granule exo inh: 0; TbMetRS inhib: 2; ABCB6 inh 2: 90; MC4R barr agon: 2

What do the screens show for `O=c1[nH]c(=S)[nH]c2c1[C@H](C1CC1)O[C@H](CCc1ccccc1)C2`?
hiPSC survival: 0; Granule exo inh: -4; TbMetRS inhib: -1; ABCB6 inh 2: 98
